Measured values taken from PubChem BioAssay AID449763 (Sanford-Burnham Center for Chemical Genomics, 2010).
In all, about 330,000 compounds went through this assay and about 1,100 (0.33%) were called active.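 The calls were made as follows: active = at 10 µM dose, activation of 40% or more, normalized to positive control; inactive = the rest.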 For the sample, actives were picked, then their nearest neighbours and some compounds at random.

Assay: PERK-eIF2a-CHOP pathway stimulators – cell-based, CHO-CHOP luciferase reporter, luminescence, uHTS, primary screen (AID 449763);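 also: 100% = tunicamycin at 10 µg/mL and 0% = DMSO alone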
Conditions: UPR activation, at 10 µM, active compounds read high, percent of tunicamycin response over DMSO baseline
In short: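 measured by = luciferase luminescence | assay system = CHO-CHOP cells, stable luciferase reporter of PERK-eIF2a-CHOP signalling | amount = 500 reporter cells seeded per well | timing = 6 h compound exposure at 37 °C after overnight seeding | controls = positive tunicamycin 10 µg/mL, negative DMSO alone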

activation, inactive:
Cc1ccc(S(=O)(=O)c2nnn3c2nc(N2CCN(c4ccccn4)CC2)c2ccccc23)cc1 1.19%
O=C(CSc1nnc(SCc2ccc(F)cc2)s1)Nc1ccc(C(=O)O)cc1 -2.09%
CCOc1ccccc1C1CC(c2cccc(NS(C)(=O)=O)c2)=NN1C(=O)c1ccccc1 (stereo not given) 1.22%
Cc1ccc(NC(=S)NCCc2ccc(Cl)cc2)c(C)c1 1.96%
CC(=O)Nc1ccc(Nc2nc3c(S(=O)(=O)c4ccc(C)c(C)c4)nnn3c3ccccc23)cc1 0.65%
COc1ccc(C(=O)NCC2CCCN2S(=O)(=O)c2cccs2)cc1OC (stereo not given) 11.9%
O=C(NCCCO)/C(=C\C=C\c1ccccc1)NC(=O)c1ccccc1Cl 0.299%
COc1ccc(-c2c(C(C)=O)c(C)nc3sc4c(=O)n(-c5ccc(C)cc5)nnc4c23)cc1 -0.914%
Cc1nn(CC#N)c(=O)n1N(C)c1ncc(C(F)(F)F)cc1Cl -1.47%
CCCCC[C@H]1CN(C2CCCCC2)C(=O)[C@@H]1CC(=O)NCc1ccc(OC)cc1 0.258%
O=C(Nc1ccc(-n2ccnc2P(=O)(O)c2ccccc2)cc1)c1ccccc1Br -1.3%
CC(C)(C)n1nc(Cc2cccc3ccccc23)c(C#N)c1N 0.111%
CCOc1cc(N2CCOCC2)c(OCC)cc1NC(=O)C1=NN(c2cccc(C)c2)C(=O)CC1 1.02%
Cc1ccc(C(=O)Cc2nnc(C)s2)cc1 1.29%
CC(C)CNC(=S)NNC(=O)c1ccccc1OC(F)F -0.805%
CC(C)=CCC/C(C)=C/C(=O)O 0.467%
Cc1cccc(NC(=O)CN2CCN(C(=O)C3CCN(C(=O)/C=C/c4ccccc4)CC3)CC2)c1C 0.754%
CCCC1CC(C)(C(=O)Cn2[nH]c(=O)ccc2=O)OC1=O (stereo not given) 1.35%
Cc1nc2ccc(NC(=O)c3cccc(S(=O)(=O)N4CCOCC4)c3)cc2s1 1.06%
CCOC(=O)Nc1sc(C(=O)N(C)C)c(C)c1C(=O)OCC -4.31%
COc1ccc(S(=O)(=O)NC(C)C(=O)N2CCCCCC2)cc1 (stereo not given) -2.32%
O=C(N/N=C/c1cccnc1)c1ccc(NC(=O)c2ccc(F)cc2)cc1 1.11%
Cc1ccc(CCCOC(=O)C[N+]2(C)CCCC2)cc1 1.65%
Cc1ccc(-c2ccc(/C=C(\C#N)C(N)=S)o2)c([N+](=O)[O-])c1 3.33%
CC1=CC(C)(C)Nc2ccc(OC(=O)C(Cc3ccccc3)N3C(=O)C4CCCCC4C3=O)cc21 (stereo not given) -1.34%
COc1c(C)cc(C(=O)C2CCCN(S(=O)(=O)c3c(C)noc3C)C2)cc1C (stereo not given) 3.35%
CSCCNCc1cn(-c2ccc(F)cc2F)nc1-c1ccccc1C -1.15%
COc1ccc(C(=O)NCC(=O)N/N=C/c2cccnc2)cc1 2.52%
COC(=O)c1ccc(C(=O)NC2CC(C)(C)Cc3c2cnn3-c2ccc(F)cc2)nc1 (stereo not given) 0.891%
CCn1c(SCc2ccccc2)nc2cc(OC)c(OC)cc2c1=O -0.179%
COc1cc(CC(=O)Nc2nc(-c3ccc(F)c(F)c3)cs2)cc(OC)c1OC 6.97%
CCOc1ccc(N2C(=O)CC(N(CCc3ccc(OC)c(OC)c3)C(=S)Nc3ccccc3)C2=O)cc1 (stereo not given) 1.65%
Cc1cccc(NC(=O)C2CC(=O)OC23CCCC3)c1 (stereo not given) 0.24%
COc1ccc(OC)c(-c2csc(NC(=O)COC(=O)C3CC3)n2)c1 1.31%
O=S(=O)(Nc1nccs1)c1ccc2c(c1)OCCO2 -1.47%
CC1=CC(C)(C)NC(=S)N1c1ccccc1 0.0762%
O=S(=O)(NCCc1ccc(F)cc1)c1cccc2cccnc12 0.907%
CC1(C)CC(=O)C=C(NC2CC(C)(C)NC(C)(C)C2)C1 0.506%
Cc1ccc(CN2CCCOCCS2(=O)=O)cc1 -0.00453%
C=CCNc1cnn(-c2ccc(C)cc2)c(=O)c1Cl 0.179%
Cn1nccc1NC(=O)Nc1ccc(OC(F)(F)F)cc1 0.489%
NC(=O)CC[C@@H]1NC(=O)[C@@H]2CCCN2C(=O)c2cc([N+](=O)[O-])cc(F)c2NCCC[C@@H](C(N)=O)NC1=O -0.0942%
COC(=O)C(=Nc1ccccc1)/C(C(=O)C(=O)N(C)c1ccccc1)=C(\O)c1ccc(Cl)cc1 0.244%
N#CCN(C(=O)COC(=O)C1CC2CCCC(C1)C2=O)c1ccccc1 (stereo not given) -1.48%
CC(C)CCNC(=O)Cn1c(=O)oc2cc(S(=O)(=O)N3CC(C)CC(C)C3)ccc21 (stereo not given) 0.0919%
Cc1ccc(Oc2cnn(-c3ccccc3)c(=O)c2Br)cc1 2.08%
CCC(=O)Nc1sc(C(=O)Nc2ccccc2)c(C)c1C(=O)OC -0.316%
C(=N/Nc1cc(N2CCOCC2)nc(N2CCOCC2)n1)/c1ccccc1 4.25%

activation, active:
N#Cc1cccc(NC(=O)COC(=O)c2ccccc2C(=O)c2ccc(Cl)c([N+](=O)[O-])c2)c1 105%
CS(=O)(=O)N(Cc1ccccc1)c1ccc(C(=O)NN=C2CCCCCC2)cc1 43.7%
Nc1nc(CC(=O)CSc2ccc(Cl)cc2)nc(Nc2ccc(F)cc2)n1 42.4%
Cc1cccc(-n2ncc(Cl)c(Cl)c2=O)c1 49.1%
O=C(CN1CCN(S(=O)(=O)c2cc(Cl)ccc2Cl)CC1)c1ccc(O)c(O)c1 95.7%
O=[N+]([O-])c1ccccc1S(=O)(=O)Nc1cccc2cccnc12 428%
COc1cc(NC(=O)c2cncc(-c3ccc(C#N)cc3)c2)cc(C(=O)Nc2cccc(C(F)(F)F)c2)c1 73.6%
O=C(Nc1ccc(OC(F)(F)F)cc1)c1ccc2c(c1)no[n+]2[O-] 61%
Cc1ccc(Oc2nc(-c3ccccn3)nc3ccccc23)cc1 48.5%
COc1ccc2c(c1OC)C(=O)OC2Nc1nc(-c2ccccc2)cs1 (stereo not given) 41.7%
Cc1cc(N/N=C\c2ccc(Br)cc2)nc(-n2nc(C)cc2C)n1 49.5%
O=C(NCCc1ccc(Cl)cc1)c1cccc(N2CCCC2=O)c1 54.4%
